# ChEMBL document CHEMBL6134766, “Design, synthesis, and evaluation of benzhydrylpiperazine-based novel dual COX-2/5-LOX inhibitors with anti-inflammatory and anti-cancer activity” (RSC Med Chem, 2025)
# Calls of active or inactive are those of the source. The rule behind the calls is not given here.
# Tests used:
# [1] = Toxicity in Wistar rat assessed as change in serum AST level at 10 mg/kg, po; assay type: organism-based; conditions: in vivo
# Procedure, shortened: (§1)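 Rats dosed orally in 0.3% Na CMC; retro-orbital blood clotted at room temperature, serum separated at 2000 rpm, 20 min, 4 °C; ALT, AST, creatinine and urea by commercial kits; n = 6 per group, mean ± SD; Tukey test after repeated-measures one-way ANOVA.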
# Rattus norvegicus [2] = assay: Anti-inflammatory activity in carrageenan-induced paw edema Wistar rat model assessed as swelling thickness of paw at 10 mg/kg, po measured after 2 hrs by digital vernier caliper (reference value: 8.65 +/- 0.53 millimeter); assay type: functional
# Rattus norvegicus [3] = assay: Anti-inflammatory activity in carrageenan-induced paw edema Wistar rat model assessed as swelling thickness of paw at 10 mg/kg, po measured after 3 hrs by digital vernier caliper (reference value: 8.56 +/- 0.45 millimeter); assay type: functional
# [4] = Toxicity in Wistar rat assessed as change in serum creatinine level at 10 mg/kg, po; assay type: organism-based; conditions: in vivo; procedure, shortened: as §1
# [5] = Toxicity in fasting Wistar rat assessed as ulcer score at 10 mg/kg, po via gavage treated for 3 days consecutively by H and E staining based analysis (reference value: 0); assay type: organism-based; conditions: in vivo, 72 h, time 3 day
# Procedure, shortened: (§2)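 Fasted rats, n = 6/group, gavaged once daily for 3 days in 0.3% Na CMC (vehicle control 0.3% CMC); killed under anaesthesia 6 h after day-3 dose; stomachs saline-washed, mucosa examined with hand lens; ulcer score, index and % ulceration by reported scoring; some stomachs formalin-fixed, H&E stained.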
# Gastric mucosa [6] = assay: Antioxidant activity in gastric mucosal tissue in Wistar rat assessed as increase in SOD level at 10 mg/kg, po; assay type: functional, organism-based
# Procedure, shortened: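 Gastric tissue from fasted rats (dosed orally once daily for 3 days in 0.3% Na CMC) homogenized in cold PBS pH 7.4, centrifuged 1000 rpm, 10 min, 4 °C; protein by Bradford; SOD measured in supernatant per reported procedure.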
# Rattus norvegicus [7] = assay: Anti-inflammatory activity in carrageenan-induced paw edema Wistar rat model assessed as swelling thickness of paw at 10 mg/kg, po measured immediately by digital vernier caliper (reference value: 3.48 +/- 0.21 millimeter); assay type: functional
# Gastric mucosa [8] = assay: Antioxidant activity in gastric mucosal tissue in Wistar rat assessed as increase in GSH level at 10 mg/kg, po; assay type: functional, organism-based
# Procedure, shortened: (§3)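 Fasted rats (n = 6/group) gavaged once daily for 3 days in 0.3% Na CMC and sacrificed 6 h after the final dose. Randomly chosen stomachs homogenized in cold PBS pH 7.4 and centrifuged at 1000 rpm for 10 min at 4 °C. Supernatant protein measured by Bradford assay; GSH and nitrate then measured by reported methods.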
# [9] = Toxicity in Wistar rat assessed as change in serum ALT level at 10 mg/kg, po; assay type: organism-based; conditions: in vivo; procedure, shortened: as §1
# Rattus norvegicus [10] = assay: Anti-inflammatory activity in carrageenan-induced paw edema Wistar rat model assessed as swelling thickness of paw at 10 mg/kg, po measured after 5 hrs by digital vernier caliper (reference value: 8.47 +/- 0.32 millimeter); assay type: functional
# [11] = Toxicity in fasting Wistar rat assessed as ulcer index at 10 mg/kg, po via gavage treated for 3 days consecutively by H and E staining based analysis (reference value: 0); assay type: organism-based; conditions: in vivo, 72 h, time 3 day; procedure, shortened: as §2
# Rattus norvegicus [12] = assay: Anti-inflammatory activity in carrageenan-induced paw edema Wistar rat model assessed as swelling thickness of paw at 10 mg/kg, po measured after 6 hrs by digital vernier caliper (reference value: 8.33 +/- 0.42 millimeter); assay type: functional
# Gastric mucosa [13] = assay: Antioxidant activity in gastric mucosal tissue in Wistar rat assessed as decrease in nitrite level at 10 mg/kg, po; assay type: functional, organism-based; procedure, shortened: as §3
# Rattus norvegicus [14] = assay: Anti-inflammatory activity in carrageenan-induced paw edema Wistar rat model assessed as swelling thickness of paw at 10 mg/kg, po measured after 1 hr by digital vernier caliper (reference value: 8.47 +/- 0.25 millimeter); assay type: functional
# Rattus norvegicus [15] = assay: Anti-inflammatory activity in carrageenan-induced paw edema Wistar rat model assessed as decrease in TNF-alpha level in paw tissue at 10 mg/kg, po measured for 6 hrs by ELISA; assay type: functional, organism-based
# Procedure, shortened: (§4)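 Paw tissue taken from carrageenan-edema rats dosed orally at 5, 10 or 20 mg kg−1. Tissue rinsed in PBS pH 7.4, minced, homogenized, filtered and centrifuged at 2000 rpm for 20 min at 4 °C. Supernatant assayed by ELISA for PGE2, IL-6, TNF-α and IL-10. Data as mean ± SD.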
# [16] = Toxicity in Wistar rat assessed as change in serum urea level at 10 mg/kg, po; assay type: organism-based; conditions: in vivo; procedure, shortened: as §1
# Rattus norvegicus [17] = assay: Anti-inflammatory activity in carrageenan-induced paw edema Wistar rat model assessed as swelling thickness of paw at 10 mg/kg, po measured after 4 hrs by digital vernier caliper (reference value: 8.36 +/- 0.78 millimeter); assay type: functional
# Rattus norvegicus [18] = assay: Anti-inflammatory activity in carrageenan-induced paw edema Wistar rat model assessed as increase in IL-10 level in paw tissue at 10 mg/kg, po measured for 6 hrs by ELISA; assay type: functional, organism-based; procedure, shortened: as §4
# [19] = Toxicity in fasting Wistar rat assessed as ulceration at 10 mg/kg, po via gavage treated for 3 days consecutively by H and E staining based analysis (reference value: 0 %); assay type: organism-based; conditions: in vivo, 72 h, time 3 day; procedure, shortened: as §2
# Rattus norvegicus [20] = assay: Anti-inflammatory activity in carrageenan-induced paw edema Wistar rat model assessed as decrease in IL-6 level in paw tissue at 10 mg/kg, po measured for 6 hrs by ELISA; assay type: functional, organism-based; procedure, shortened: as §4
# Rattus norvegicus [21] = assay: Analgesic activity in acetic acid-induced pain Wistar rat model assessed as number of writhing at 10 mg/kg, po pretreated for 30 mins followed by acetic acid treatment measured for 30 mins by writhing test (reference value: 40.33 +/- 3.01); assay type: functional; conditions: time 60 min, 1 h
smiles,measurement,setting,value
COc1ccc2c(c1)c(CC(=O)O)c(C)n2C(=O)c1ccc(Cl)cc1 [INDOMETHACIN],Activity,[1],Toxic
same,Activity,Rattus norvegicus [2],3.73 mm
same,Activity,Rattus norvegicus [3],3.38 mm
same,Activity,[4],Toxic
same,Activity,[5],3.041
same,Activity,Gastric mucosa [6],Active
same,Activity,Rattus norvegicus [7],3.37 mm
same,Activity,Gastric mucosa [8],Active
same,Activity,[9],Toxic
same,Activity,Rattus norvegicus [10],3.17 mm
same,UI,[11],304.16
same,Activity,Rattus norvegicus [12],3.29 mm
same,Activity,Gastric mucosa [13],Active
same,Activity,Rattus norvegicus [14],3.74 mm
same,Activity,Rattus norvegicus [15],Active
same,Activity,[16],Toxic
same,Activity,Rattus norvegicus [17],3.14 mm
same,Activity,Rattus norvegicus [18],Active
same,Activity,[19],100%
same,Activity,Rattus norvegicus [20],Active
same,Activity,Rattus norvegicus [21],16.5
